Measured values taken from ChEMBL document CHEMBL3297679, “Studies on molecular properties prediction, antitubercular and antimicrobial activities of novel quinoline based pyrimidine motifs” (Bioorg Med Chem Lett, 2014).
Converted amounts (≈) assume the structure as drawn.

Key:
[1] = system: Streptococcus pyogenes; assay: Antibacterial activity against Streptococcus pyogenes MTCC 442 by conventional broth microdilution method; type: functional
[2] = system: Aspergillus clavatus; assay: Antifungal activity against Aspergillus clavatus MTCC 1323 by conventional broth microdilution method; type: functional
[3] = system: Staphylococcus aureus; assay: Antibacterial activity against Staphylococcus aureus MTCC 96 by conventional broth microdilution method; type: functional
[4] = system: Mycobacterium tuberculosis; assay: Antimycobacterial activity against Mycobacterium tuberculosis H37Rv by Lowenstein-Jensen slope method; type: functional; settings: for MIC: Mycobacterium tuberculosis, H37Rv
[5] = system: Candida albicans; assay: Antifungal activity against Candida albicans MTCC 227 by conventional broth microdilution method; type: functional
[6] = system: Pseudomonas aeruginosa; assay: Antibacterial activity against Pseudomonas aeruginosa MTCC 1688 by conventional broth microdilution method; type: functional
[7] = system: Streptococcus pyogenes; assay: Ratio of ciprofloxacin MIC to compound MIC for Streptococcus pyogenes MTCC 442; type: functional
[8] = system: Pseudomonas aeruginosa; assay: Ratio of ciprofloxacin MIC to compound MIC for Pseudomonas aeruginosa MTCC 1688; type: functional
[9] = system: HeLa; assay: Cytotoxicity against human HeLa cells after 24 hrs incubation by MTT assay; type: functional, cell-based
Method in brief: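 HeLa cells (1.0 × 10⁴) were exposed to a range of test compound concentrations for 24 h at 37 °C under 5% CO₂. MTT was then added, the supernatant was discarded, and the formazan was dissolved in DMSO. Absorbance was read at 540 nm, and IC₅₀ was reported in µM.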

[10] = system: Escherichia coli; assay: Antibacterial activity against Escherichia coli MTCC 443 by conventional broth microdilution method; type: functional
[11] = system: Aspergillus niger; assay: Antifungal activity against Aspergillus niger MTCC 282 by conventional broth microdilution method; type: functional
[12] = system: Staphylococcus aureus; assay: Ratio of ciprofloxacin MIC to compound MIC for Staphylococcus aureus MTCC 96; type: functional

SMILES: N#CCCSC1=NC(c2ccc(O)cc2)=CC(c2cc3cc(Cl)ccc3nc2Cl)N1 (configuration not stated)
- MIC [1]: 12.5 mg/L (≈ 27.5 µM)
- MIC [2]: 25 mg/L (≈ 54.9 µM)
- MIC [3]: 25 mg/L (≈ 54.9 µM)
- inhibition (INH) [4]: 99%
- MIC [4]: 3.12 mg/L (≈ 6.85 µM)
- MIC [5]: 250 mg/L (≈ 549 µM)
- MIC [6]: 25 mg/L (≈ 54.9 µM)
- Ratio [7]: 4
- Ratio [8]: 2
- IC50 [9]: > 100 µM
- MIC [10]: 50 mg/L (≈ 110 µM)
- MIC [11]: 25 mg/L (≈ 54.9 µM)
- Ratio [12]: 4

SMILES: COc1cccc(C2=CC(c3cc4cc(Cl)ccc4nc3Cl)NC(SCCC#N)=N2)c1 (configuration not stated)
- MIC [1]: 100 mg/L (≈ 213 µM)
- MIC [2]: 100 mg/L (≈ 213 µM)
- MIC [3]: 50 mg/L (≈ 107 µM)
- inhibition (INH) [4]: 97%
- MIC [4]: 12.5 mg/L (≈ 26.6 µM)
- MIC [5]: 500 mg/L (≈ 1070 µM)
- MIC [6]: 250 mg/L (≈ 533 µM)
- MIC [10]: 100 mg/L (≈ 213 µM)
- MIC [11]: 500 mg/L (≈ 1070 µM)

SMILES: COc1ccc(C2=CC(c3cc4cc(Cl)ccc4nc3Cl)NC(SCCC#N)=N2)cc1 (configuration not stated)
- MIC [1]: 25 mg/L (≈ 53.3 µM)
- MIC [2]: 250 mg/L (≈ 533 µM)
- MIC [3]: 12.5 mg/L (≈ 26.6 µM)
- inhibition (INH) [4]: 99%
- MIC [4]: 0.2 mg/L (≈ 0.426 µM)
- MIC [5]: 1000 mg/L (≈ 2130 µM)
- MIC [6]: 25 mg/L (≈ 53.3 µM)
- Ratio [7]: 4
- IC50 [9]: > 100 µM
- MIC [10]: 25 mg/L (≈ 53.3 µM)
- MIC [11]: 250 mg/L (≈ 533 µM)
- Ratio [12]: 4

SMILES: N#CCCSC1=NC(c2cccc(Br)c2)=CC(c2cc3cc(Cl)ccc3nc2Cl)N1 (configuration not stated)
- MIC [1]: 1000 mg/L (≈ 1930 µM)
- MIC [2]: 1000 mg/L (≈ 1930 µM)
- MIC [3]: 500 mg/L (≈ 965 µM)
- inhibition (INH) [4]: 66%
- MIC [5]: > 1000 mg/L
- MIC [6]: 1000 mg/L (≈ 1930 µM)
- MIC [10]: > 1000 mg/L
- MIC [11]: 500 mg/L (≈ 965 µM)

SMILES: N#CCCSC1=NC(c2ccc(Br)cc2)=CC(c2cc3cc(Cl)ccc3nc2Cl)N1 (configuration not stated)
- MIC [1]: 500 mg/L (≈ 965 µM)
- MIC [2]: 500 mg/L (≈ 965 µM)
- MIC [3]: 250 mg/L (≈ 482 µM)
- inhibition (INH) [4]: 58%
- MIC [5]: 500 mg/L (≈ 965 µM)
- MIC [6]: 500 mg/L (≈ 965 µM)
- MIC [10]: 1000 mg/L (≈ 1930 µM)
- MIC [11]: 1000 mg/L (≈ 1930 µM)

SMILES: N#CCCSC1=NC(c2ccccc2)=CC(c2cc3cc(Cl)ccc3nc2Cl)N1 (configuration not stated)
- MIC [1]: 250 mg/L (≈ 569 µM)
- MIC [2]: 500 mg/L (≈ 1140 µM)
- MIC [3]: 100 mg/L (≈ 228 µM)
- inhibition (INH) [4]: 62%
- MIC [5]: 1000 mg/L (≈ 2280 µM)
- MIC [6]: 250 mg/L (≈ 569 µM)
- MIC [10]: 500 mg/L (≈ 1140 µM)
- MIC [11]: 1000 mg/L (≈ 2280 µM)

SMILES: N#CCCSC1=NC(c2cccc(Cl)c2)=CC(c2cc3cc(Cl)ccc3nc2Cl)N1 (configuration not stated)
- MIC [1]: 500 mg/L (≈ 1060 µM)
- MIC [2]: 1000 mg/L (≈ 2110 µM)
- MIC [3]: 250 mg/L (≈ 528 µM)
- inhibition (INH) [4]: 62%
- MIC [5]: > 1000 mg/L
- MIC [6]: 500 mg/L (≈ 1060 µM)
- MIC [10]: 1000 mg/L (≈ 2110 µM)
- MIC [11]: 500 mg/L (≈ 1060 µM)

SMILES: N#CCCSC1=NC(c2ccc(Cl)cc2)=CC(c2cc3cc(Cl)ccc3nc2Cl)N1 (configuration not stated)
- MIC [1]: 500 mg/L (≈ 1060 µM)
- MIC [2]: 1000 mg/L (≈ 2110 µM)
- MIC [3]: 250 mg/L (≈ 528 µM)
- inhibition (INH) [4]: 42%
- MIC [5]: > 1000 mg/L
- MIC [6]: 500 mg/L (≈ 1060 µM)
- MIC [10]: 1000 mg/L (≈ 2110 µM)
- MIC [11]: 500 mg/L (≈ 1060 µM)

SMILES: N#CCCSC1=NC(c2cccc(F)c2)=CC(c2cc3cc(Cl)ccc3nc2Cl)N1 (configuration not stated)
- MIC [1]: 250 mg/L (≈ 547 µM)
- MIC [2]: 500 mg/L (≈ 1090 µM)
- MIC [3]: 125 mg/L (≈ 273 µM)
- inhibition (INH) [4]: 41%
- MIC [5]: 1000 mg/L (≈ 2190 µM)
- MIC [6]: 500 mg/L (≈ 1090 µM)
- MIC [10]: 500 mg/L (≈ 1090 µM)
- MIC [11]: > 1000 mg/L

SMILES: N#CCCSC1=NC(c2ccc(F)cc2)=CC(c2cc3cc(Cl)ccc3nc2Cl)N1 (configuration not stated)
- MIC [1]: 500 mg/L (≈ 1090 µM)
- MIC [2]: 500 mg/L (≈ 1090 µM)
- MIC [3]: 500 mg/L (≈ 1090 µM)
- inhibition (INH) [4]: 69%
- MIC [5]: 1000 mg/L (≈ 2190 µM)
- MIC [6]: > 1000 mg/L
- MIC [10]: 1000 mg/L (≈ 2190 µM)
- MIC [11]: 1000 mg/L (≈ 2190 µM)

SMILES: Cc1cccc(C2=CC(c3cc4cc(Cl)ccc4nc3Cl)NC(SCCC#N)=N2)c1 (configuration not stated)
- MIC [1]: 100 mg/L (≈ 221 µM)
- MIC [2]: 500 mg/L (≈ 1100 µM)
- MIC [3]: 100 mg/L (≈ 221 µM)
- inhibition (INH) [4]: 81%
- MIC [5]: 1000 mg/L (≈ 2210 µM)
- MIC [6]: 100 mg/L (≈ 221 µM)
- MIC [10]: 250 mg/L (≈ 551 µM)
- MIC [11]: 500 mg/L (≈ 1100 µM)

SMILES: Cc1ccc(C2=CC(c3cc4cc(Cl)ccc4nc3Cl)NC(SCCC#N)=N2)cc1 (configuration not stated)
- MIC [1]: 25 mg/L (≈ 55.1 µM)
- MIC [2]: 250 mg/L (≈ 551 µM)
- MIC [3]: 25 mg/L (≈ 55.1 µM)
- inhibition (INH) [4]: 98%
- MIC [4]: 3.12 mg/L (≈ 6.88 µM)
- MIC [5]: 500 mg/L (≈ 1100 µM)
- MIC [6]: 50 mg/L (≈ 110 µM)
- Ratio [7]: 2
- IC50 [9]: 94.2 µM
- MIC [10]: 50 mg/L (≈ 110 µM)
- MIC [11]: 500 mg/L (≈ 1100 µM)
- Ratio [12]: 2

SMILES: N#CCCSC1=NC(c2cccc([N+](=O)[O-])c2)=CC(c2cc3cc(Cl)ccc3nc2Cl)N1 (configuration not stated)
- MIC [1]: 1000 mg/L (≈ 2060 µM)
- MIC [2]: > 1000 mg/L
- MIC [3]: 500 mg/L (≈ 1030 µM)
- inhibition (INH) [4]: 38%
- MIC [5]: > 1000 mg/L
- MIC [6]: 1000 mg/L (≈ 2060 µM)
- MIC [10]: > 1000 mg/L
- MIC [11]: 500 mg/L (≈ 1030 µM)

SMILES: N#CCCSC1=NC(c2ccc([N+](=O)[O-])cc2)=CC(c2cc3cc(Cl)ccc3nc2Cl)N1 (configuration not stated)
- MIC [1]: 500 mg/L (≈ 1030 µM)
- MIC [2]: 1000 mg/L (≈ 2060 µM)
- MIC [3]: 1000 mg/L (≈ 2060 µM)
- inhibition (INH) [4]: 56%
- MIC [5]: > 1000 mg/L
- MIC [6]: 1000 mg/L (≈ 2060 µM)
- MIC [10]: 500 mg/L (≈ 1030 µM)
- MIC [11]: > 1000 mg/L

SMILES: N#CCCSC1=NC(c2cccc(O)c2)=CC(c2cc3cc(Cl)ccc3nc2Cl)N1 (configuration not stated)
- MIC [1]: 100 mg/L (≈ 220 µM)
- MIC [2]: 250 mg/L (≈ 549 µM)
- MIC [3]: 100 mg/L (≈ 220 µM)
- inhibition (INH) [4]: 98%
- MIC [4]: 100 mg/L (≈ 220 µM)
- MIC [5]: 500 mg/L (≈ 1100 µM)
- MIC [6]: 250 mg/L (≈ 549 µM)
- MIC [10]: 125 mg/L (≈ 275 µM)
- MIC [11]: 250 mg/L (≈ 549 µM)

SMILES: O=C(O)c1cn(C2CC2)c2cc(N3CCNCC3)c(F)cc2c1=O [CIPROFLOXACIN]
- MIC [1]: 50 mg/L (≈ 151 µM)
- MIC [3]: 50 mg/L (≈ 151 µM)
- MIC [10]: 25 mg/L (≈ 75.4 µM)

SMILES: COC1=CC(=O)C[C@@H](C)[C@]12Oc1c(Cl)c(OC)cc(OC)c1C2=O [GRISEOFULVIN]
- MIC [2]: 100 mg/L (≈ 283 µM)
- MIC [5]: 500 mg/L (≈ 1420 µM)
- MIC [11]: 100 mg/L (≈ 283 µM)

SMILES: NNC(=O)c1ccncc1 [ISONIAZID]
- MIC [4]: 0.2 mg/L (≈ 1.46 µM)
